Data reported in ChEMBL document CHEMBL1148393, “SAR studies of dihydro-beta-agarofuran sesquiterpenes as inhibitors of the multidrug-resistance phenotype in a Leishmania tropica line overexpressing a P-glycoprotein-like transporter” (J Med Chem, 2004).

Experiments:
Assay type in all cases: functional
[1] = system: Leishmania tropica; experiment: Percentage of growth inhibition of wild type Leishmania tropica lines at 3 uM; Value ranges from 0 to 6%
In short: (§1)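 Intrinsic toxicity on the wild-type L. tropica LRC clone, with no DNM present. Log-phase promastigotes were plated at 3 × 10⁵ cells/well in RPMI 1640-modified medium with 20% FBS, with sesquiterpene diluted from DMSO stocks, for 72 h at 28 °C. MTT was added for 4 h, then 20% SDS, and A540 read. Percent growth inhibition is taken against untreated control absorbance.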

[2] = system: Leishmania tropica; experiment: Percentage of growth inhibition of wild type Leishmania tropica lines at 7 uM; Value ranges from 0 to 6%; in short: as §1
[3] = system: Leishmania tropica; experiment: (§2) Percentage of growth inhibition of wild type Leishmania tropica lines at 15 uM
In short: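 WT L. tropica LRC-strain promastigotes (log phase, RPMI 1640-modified medium + 20% heat-inactivated FBS, 28 °C) seeded at 3 × 10⁵ cells/well and exposed without DNM to sesquiterpenes diluted from DMSO stocks. After 72 h at 28 °C, MTT (5 mg/mL in PBS) was added for 4 h, formazan dissolved in 20% SDS, A540 read. Growth inhibition (%) calculated relative to untreated control absorbance.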

[4] = system: Leishmania tropica; experiment: Percentage of growth inhibition of multidrug resistance Leishmania tropica Lines at 7 uM.
In short: (§3)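 Log-phase MDR promastigotes were plated at 3 × 10⁵ cells/well in RPMI 1640-modified medium with 20% FBS and 150 µM DNM. Sesquiterpenes (DMSO stocks diluted in medium) were added and cells kept 72 h at 28 °C. MTT was added for 4 h, formazan dissolved in 20% SDS and A540 read. Growth inhibition is relative to DNM-treated controls without modulator.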

[5] = system: Leishmania tropica; experiment: Percentage of growth inhibition of multidrug resistance Leishmania tropica Lines at 15 uM; in short: as §3
[6] = system: Leishmania tropica; experiment: Percent growth inhibition of wild type Leishmania tropica at 1 uM; in short: as §1
[7] = system: Leishmania tropica; experiment: Percentage of growth inhibition of multidrug resistance Leishmania tropica Lines at 3 uM; in short: as §3
[8] = system: Leishmania tropica; experiment: Percentage of growth inhibition of multidrug resistance Leishmania tropica Lines at 1 uM; in short: as §3
[9] = system: Leishmania tropica; experiment: Percentage of growth inhibition of multidrug resistance Leishmania tropica Lines at 1 uM.; in short: as §3
[10] = system: Leishmania tropica; experiment: Percentage of growth inhibition of multidrug resistance Leishmania tropica Lines at 7 uM; Value ranges from 0 to 6%; in short: as §3
[11] = system: Leishmania tropica; experiment: as §2; in short: as §1; remark: listed apart in the source
[12] = system: Leishmania tropica; experiment: Percentage of growth inhibition of multidrug resistance Leishmania tropica Lines at 3 uM.; in short: as §3
[13] = system: Leishmania tropica; experiment: Percentage of growth inhibition of wild type Leishmania tropica Lines at 3 uM.; in short: as §1
[14] = system: Leishmania tropica; experiment: Percentage of growth inhibition of wild type Leishmania tropica Lines at 7 uM.; in short: as §1
[15] = system: Leishmania tropica; experiment: Percentage of growth inhibition of multidrug resistance Leishmania tropica Lines at 15 uM; Value ranges from 0 to 6%; in short: as §3

CC(=O)O[C@H]1[C@@H](OC(=O)c2ccccc2)C[C@](C)(O)C23OC(C)(C)C(C[C@H](OC(=O)c4ccco4)[C@]12C)[C@H]3OC(=O)c1ccc([N+](=O)[O-])cc1 (some centres not stated)
inhibition at 3 µM [1]: 6% | inhibition at 7 µM [2]: 6% | inhibition at 15 µM [3]: 10.8% | inhibition at 7 µM [4]: 26.4% | inhibition at 15 µM [5]: 51.1% | inhibition at 1 µM [6]: < 6% | inhibition at 3 µM [7]: 13.5% | inhibition at 1 µM [8]: 6.4%

COc1ccc(C(=O)O[C@@H]2C3C[C@H](OC(=O)c4ccco4)[C@]4(C)[C@@H](OC(C)=O)[C@@H](OC(=O)c5ccccc5)C[C@](C)(O)C24OC3(C)C)cc1 (some centres not stated)
inhibition at 1 µM [9]: < 6% | inhibition at 7 µM [10]: 6% | inhibition at 3 µM [1]: 6% | inhibition at 7 µM [2]: 6% | inhibition at 15 µM [11]: < 6% | inhibition at 15 µM [5]: 11.8% | inhibition at 1 µM [6]: < 6% | inhibition at 3 µM [12]: 6%

CC(=O)O[C@@H]1C2C[C@H](OC(=O)c3ccco3)[C@]3(C)[C@@H](OC(C)=O)[C@@H](OC(=O)c4ccco4)C[C@](C)(O)C13OC2(C)C (some centres not stated)
inhibition at 3 µM [13]: < 6% | inhibition at 1 µM [9]: < 6% | inhibition at 7 µM [10]: 6% | inhibition at 7 µM [14]: < 6% | inhibition at 15 µM [11]: < 6% | inhibition at 1 µM [6]: < 6% | inhibition at 15 µM [15]: 6% | inhibition at 3 µM [12]: 6%

CC(=O)OC[C@@]12[C@@H](OC(C)=O)[C@@H](OC(C)=O)[C@@H]3OC(=O)[C@H](C)[C@@H](C)c4ncccc4C(=O)OC[C@@]4(C)OC1([C@H](OC(C)=O)C4[C@H](OC(C)=O)[C@@H]2OC(C)=O)[C@@]3(C)O
inhibition at 3 µM [13]: < 6% | inhibition at 1 µM [9]: < 6% | inhibition at 7 µM [10]: 6% | inhibition at 7 µM [14]: < 6% | inhibition at 15 µM [11]: < 6% | inhibition at 1 µM [6]: < 6% | inhibition at 15 µM [15]: 6% | inhibition at 3 µM [12]: < 6%
